Assay outcomes deposited in PubChem by Broad Institute.
T cruzi intra: inhibitors of intracellular Trypanosoma cruzi, primary screen, cell-based, plate reader, single point, set 2; intracellular Trypanosoma cruzi in host cells; activity score (inhibition), % at 5.01 µM; 22,000 tested, 4.9% active; AID 651903, 2012; in the data active means activity score above about 55%; inconclusive means no clear call, values can overlap the other calls;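 further: parasites and compound incubated about four days before reading; 0% = median of neutral control wells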
INS-1E rescue: protection of INS-1E cells from cytokine death, primary screen, ATP luminescence, single point. AID 488910, 2010. 20,000 tested, 0.1% active. protection from cytokine-induced ATP loss, % at 10 µM. INS-1E cytokine-induced death, 48 h; normalised: neutral wells 0, positive control 100;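 active means mean replicate protection from cytokine-induced ATP loss at least 50% and at least 75% of replicates each reaching 50%; inconclusive means meets only one of the two criteria, mean or replicate share; inactive means fails both the mean and replicate share criteria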
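assay system = INS-1E rat insulinoma cells | amount = 8000 cells per well | medium = phenol-red-free RPMI with 5% fetal bovine serum | doses = one compound concentration, pin transfer | timing = 48 h cytokine plus compound treatment, 10 min reagent incubation | also added = IL-1β, TNF-α and IFN-γ cytokine mix | signal = CellTiter-Glo luminescence measuring cellular ATP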
A1 apoptosis 2: A1 inhibitors via caspase activation, primary screen, cell-based, luminescence, HTS, two replicates. MEF A1-2A-BIM cells, caspase-Glo luminescence, 3 h; percent of clofoctol response, DMSO zero. caspase activation, % (no concentration beside the values). 24,000 tested, under 10 active. AID 2465, 2010; in the data active means caspase activation above about 5.9%; inconclusive means no clear call, values can overlap the other calls; inactive means below about 2.2%
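Material: A1-2A-BIM-expressing MEF cells. Buffer or medium: RPMI-1640 plus 10% FBS. Incubation: cells settled overnight, compound exposure 3 h at 37 °C, 5% CO2. Signal: Caspase-Glo 3/7 luminescence, 1 h at room temperature.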
* = called active by the depositor; ? = inconclusive; · = not tested or not shown. The sample as a whole holds a higher share of hits than the screen did.

SMILES | T cruzi intra | INS-1E rescue | A1 apoptosis 2
O=C(NO)c1cccc(C(=O)N/N=C/c2ccoc2)c1 | -23 | 1 | 0
C[C@@H]1CN([C@@H](C)CO)C(=O)c2cc(NC(=O)Cc3cn(C)c4ccccc34)ccc2O[C@@H]1CN(C)C(=O)Nc1ccc(C(F)(F)F)cc1 | 8 | -6 | ·
COC(=O)C1=C/c2ccccc2C(C)N(Cc2ccc(OC)cc2)/C=C\1C(=O)OC (stereo unspecified) | · | · | 1
C[C@H](CO)N1C[C@H](C)[C@H](CN(C)Cc2cccc(C(F)(F)F)c2)Oc2ncc(-c3cccc(F)c3)cc2C1=O | 65* | · | 0
C[C@H](CO)N1C[C@H](C)[C@@H](CN(C)CC2CC2)Oc2ccc(NC(=O)Nc3ccc(C(F)(F)F)cc3)cc2CC1=O | · | · | 1
C[C@H]1CN([C@@H](C)CO)C(=O)Cc2cc(NC(=O)Cc3ccccc3)ccc2O[C@H]1CN(C)Cc1ccc(C(=O)Nc2ccccc2N)cc1 | · | · | 1
C[C@@H]1CCCCO[C@@H](CN(C)CC2CCCCC2)[C@H](C)CN([C@H](C)CO)C(=O)c2cc(NC(=O)Nc3ccc(C(F)(F)F)cc3)ccc2O1 | · | · | 8.3*
CC(C)NC(=O)Nc1cccc2c1O[C@H](CN(C)Cc1ccc(C(=O)Nc3ccccc3N)cc1)[C@H](C)CN([C@H](C)CO)C2=O | 51 | -5 | 0
COC(=O)CCCCCCC(=O)N/N=C/c1ccc([N+](=O)[O-])s1 | 81* | -62 | 0
O=C(NO)c1cccc(C(=O)N/N=C/c2ccccc2)c1 | -10 | 9 | -1
C[C@@H]1CN([C@H](C)CO)C(=O)c2cccc(NC(=O)CCCCCC(=O)Nc3ccccc3N)c2O[C@@H]1CN(C)Cc1ccccc1 | -32 | 1 | ·
Cc1ccc(S(=O)(=O)N(C)C[C@H]2Oc3ccc(NS(=O)(=O)c4ccc(Cl)cc4)cc3C(=O)N([C@@H](C)CO)C[C@@H]2C)cc1 | 8 | 4 | ·
COc1ccc(NC(=O)N(C)C[C@@H]2Oc3ncc(-c4ccc(OC)cc4)cc3C(=O)N([C@H](C)CO)C[C@@H]2C)cc1 | 29 | · | ·
C[C@@H]1CN([C@H](C)CO)C(=O)CCCn2nncc2CO[C@H]1CN(C)Cc1ccc(-c2ccccc2)cc1 | 10 | -9 | ·
C[C@@H]1CN([C@@H](C)CO)C(=O)Cc2cc(NC(=O)Nc3ccc(C(F)(F)F)cc3)ccc2O[C@@H]1CN(C)CC1CCCCC1 | 77* | -46 | ·
NC(=O)COc1ccccc1/C=N/NC(=O)CCCCC(=O)NO | -17 | 5 | 0
C[C@H]1CN([C@@H](C)CO)C(=O)Cc2cc(NC(=O)Nc3ccc(F)cc3)ccc2O[C@@H]1CN(C)Cc1ccc(C(=O)Nc2ccccc2N)cc1 | 33 | 6 | -1
O=C(O)c1ccc(/C=N/NC(=O)c2ccccn2)cc1 | -18 | 5 | ·
C[C@@H]1CN([C@@H](C)CO)C(=O)Cc2cc(NC(=O)Nc3ccccc3)ccc2O[C@@H]1CN(C)Cc1ccc(-c2ccccc2)cc1 | 62* | -11 | -1
O=C(CCCCC(=O)N/N=C/c1ccc(CO)o1)NO | -7 | 0 | 0
COc1ccc(O)c(/C=N/NC(=O)CCCCC(=O)NO)c1 | -8 | 0 | ·
C[C@H]1CN([C@@H](C)CO)C(=O)Cc2cc(NC(=O)Nc3ccc(C(F)(F)F)cc3)ccc2O[C@@H]1CN(C)Cc1ccc(-c2ccccc2)cc1 | 70* | -56 | ·
C[C@H]1CN([C@@H](C)CO)C(=O)Cc2cc(NC(=O)Nc3cccc4ccccc34)ccc2O[C@@H]1CN(C)Cc1ccc(-c2ccccc2)cc1 | 58* | -7 | 0
C[C@@H]1CN([C@H](C)CO)C(=O)Cc2cc(NS(=O)(=O)c3ccccc3)ccc2O[C@H]1CN(C)Cc1ccc(Oc2ccccc2)cc1 | 40 | -19 | ·
COc1ccc(S(=O)(=O)N(C)C[C@H]2Oc3c(NC(=O)c4ccc(-c5nccs5)cc4)cccc3C(=O)N([C@H](C)CO)C[C@H]2C)cc1 | 32 | 9 | ·
SMILES | T cruzi intra | INS-1E rescue | A1 apoptosis 2
C[C@H](CO)N1C[C@H](C)[C@@H](CN(C)Cc2ccc(Cl)c(Cl)c2)Oc2c(NC(=O)Nc3ccc(C(F)(F)F)cc3)cccc2C1=O | 82* | -40 | -1
COc1ccc(S(=O)(=O)Nc2ccc3c(c2)CC(=O)N([C@@H](C)CO)C[C@@H](C)[C@@H](CN(C)Cc2ccc(-c4ccccc4)cc2)O3)cc1 | 64* | -32 | 0
COC(=O)CCCCCCC(=O)N/N=C/c1cccc(C(=O)O)c1 | -24 | 6 | 2
O=C(N/N=C/c1ccc(-c2ccccc2)c(F)c1)c1ccccc1O | 3 | -21 | -9
Cc1ccc(F)cc1S(=O)(=O)N[C@@H]1CCN(Cc2ccc3c(c2)OCO3)C1 | · | · | -1
N#Cc1ccc(/C=N/NC(=O)CCCCCCC(=O)NO)cc1 | · | · | 1
C[C@H](CO)N1C[C@H](C)[C@@H](CN(C)Cc2ccc(C(=O)Nc3ccccc3N)cc2)Oc2ccc(NC(=O)Nc3ccc(F)cc3)cc2C1=O | 26 | -8 | ·
CO[C@H]1O[C@H](CO)[C@@H](OC(=O)Nc2ccc3c(c2)OCO3)[C@H](OC(=O)Nc2ccccc2)[C@@H]1OC(=O)Nc1ccccc1 | · | · | -2
COc1ccc(CN(C)C[C@@H]2Oc3c(NC(=O)Nc4ccc(C(F)(F)F)cc4)cccc3C(=O)N([C@H](C)CO)C[C@H]2C)cc1 | 79* | -77 | 0
O=C1c2ccccc2C(=O)N1[C@@H]1CCCN(Cc2ccc(OCCO)cc2)C1 | · | · | 1
C[C@@H]1CN([C@H](C)CO)C(=O)Cc2cc(NC(=O)Nc3cccc4ccccc34)ccc2O[C@@H]1CN(C)Cc1ccc(Cl)c(Cl)c1 | 68* | -22 | ·
CC(/C=C/C(=O)NO)=C\c1cccc(OCc2ccc(-c3ccncc3)cc2)c1 | · | · | 0
C[C@H](CO)N1C[C@H](C)[C@H](CN(C)C(=O)Nc2ccc3c(c2)OCO3)Oc2ncc(C#Cc3ccc(C(F)(F)F)cc3)cc2C1=O | 83* | · | 0
C[C@H]1CN([C@@H](C)CO)C(=O)c2cc(NS(=O)(=O)c3ccccc3)ccc2O[C@H]1CN(C)S(=O)(=O)c1ccc(Cl)cc1 | -7 | 0 | 2
COc1ccc(/C=N/NC(=O)c2ccccc2O)cc1 | -18 | -29 | -3
Cc1ccc(S(=O)(=O)Nc2ccc3c(c2)CC(=O)N([C@H](C)CO)C[C@@H](C)[C@@H](CN(C)S(=O)(=O)c2cccs2)O3)cc1 | 68* | -10 | 0
